Bioassay records deposited in PubChem BioAssay by several laboratories.
T cruzi inh = inhibitors of intracellular T. cruzi growth, primary screen, luminescence, NIH3T3 host cells; T. cruzi beta-gal in NIH3T3, 90 h; inhibition, % (test concentration not listed); hit rate 1.4% among 300,000;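 active means mean inhibition across valid replicates above about 55%, limit read from the data; inconclusive means mean below that limit but half or more replicates reach it; inactive means mean below it, under half of replicates reach it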;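 further: signal also drops with host cell toxicity which is not excluded here; 0% = plate median of DMSO wells and 100% = zero luminescence signal; higher percent means less beta-gal luminescence so fewer parasites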
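Test system: β-gal T. cruzi (Tulahuen C4) inside NIH/3T3 cells / Quantity: 5,000 cells/well / Measured by: luminescence from GalScreen with 0.05% NP40, read after 60 min / Medium: DMEM plus 2% FBS / Measure: parasite load inhibition, % / Reagent: Tulahuen C4 trypomastigotes, 5000/well / Schedule: co-culture of at least 90 h after 3 h attachment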
CSC inhib = cancer stem cell viability inhibitors, primary screen, luminescence; inhibition, % at 7.5 µM; hit rate 1.1% among 300,000; cancer stem cell-like cells viability; AID 2717, 2010; in the data active means inhibition above about 75%; inconclusive means no clear call, values can overlap the other calls; tested in HMLE shEcad cells
WT yeast gro inh = growth inhibition of WT strain, primary screen, mitochondrial fusion inhibitor project, WT and mutant strains, chemical genetic; mitochondrial fusion phenotypic screen; AID 1362, 2008; hit rate 2.1% among 190,000; inhibition, % at 10 µM; in the data active means inhibition above about 58%; tested in S. cerevisiae
Beta apoptosis = inhibitors of cytokine-induced beta cell apoptosis, primary screen, luminescence; INS-1E cytokine-induced death, ATP luminescence, 48 h; percent of positive-control rescue, neutral wells zero; protection from apoptosis, % (no concentration beside the values); hit rate 0.8% among 300,000; AID 435005, 2010;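 active means Every replicate reaches about 75%, or at least half do and their mean reaches it too, limit read from the data; inconclusive means At least half of replicates reach the limit but their mean does not; inactive means Under half of replicates reach the limit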;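 further: 0% = cytokine-treated negative control wells and 100% = positive control rescue; higher means more ATP so stronger rescue from cytokine killing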
Mot1-301 SUMO = yeast Mot1-301 growth rescue at high temperature, primary screen, SUMOylation pathway inhibitor project, S. cerevisiae, ATP luminescence, 38.5C | AID 2716, 2010 | S. cerevisiae Mot1-301 growth rescue; percent above DMSO median, 100 means doubled | hit rate 1% among 320,000 | growth rescue, % at 18.8 µM;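 active means every valid replicate shows activation above 250% relative to neutral control wells; inactive means the rest, any valid replicate at or below 250%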;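 further: OY570 slx delta 5 strain wells were the positive control but not used for scaling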
Efflux pump inh = inhibitors of Candida efflux pumps in yeast, primary screen, S. cerevisiae, Nile Red, multiplex; S. cerevisiae Candida pump triplex; inhibition, % at 10 µM; hit rate 0.44% among 330,000;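 active means plate passing quality check with inhibition over a set limit, or well fluorescence over plate mean plus 4 SD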;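 further: Nile Red retained in pooled yeast measured as flow cytometry median fluorescence; 0% = buffer negative control and 100% = Enniatin B positive control; higher means more Nile Red kept so more efflux inhibition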
Yeast Mot1 SUMO = growth restoration of Mot1-301 yeast on galactose, dose response, SUMO pathway inhibitor project, whole organism, S. cerevisiae, ATP luminescence, cherry-picked samples. shares compounds with Mot1-301 SUMO. S. cerevisiae Mot1-301 galactose growth, 24 h; -100 = growth of slx-deleted rescue strain. growth activity, percent, % at 42 µM. 2,300 tested, under 10 active;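 active means Signal drops as the depositor expects, and the fitted half-maximal dose is no more than ten times the top valid tested dose; inconclusive means Poor fit, or a flat curve whose signal drops by 30% to 70%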;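 further: more negative values mean stronger growth rescue toward the control strain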
* = called active by the depositor; u = inconclusive; x = no result shown; + = active, no number. This is a sample that favours compounds with a hit; in the whole collection about 4.8% have one here.

SMILES | T cruzi inh | CSC inhib | WT yeast gro inh | Beta apoptosis | Mot1-301 SUMO | Efflux pump inh | Yeast Mot1 SUMO
CCC(C)(C(=O)NC1CCCC1)N(C(=O)CC1NC(=O)NC1=O)c1c(C)n(C)n(-c2ccccc2)c1=O (stereo not given) | -16 | -9 | 4 | 0 | -11 | 0 | x
Cn1c(=O)c2c(nc(N/N=C/c3ccc(OC(=O)c4ccco4)cc3)n2Cc2ccccc2Cl)n(C)c1=O | -6 | -2 | 21 | 31 | + | -2 | 0
CCc1ccc(Nc2n[n+](-c3ccccc3)c(-c3cccc(C)c3)s2)cc1 | x | 27 | x | 69 | -1 | 0 | x
CS(=O)(=O)N(CC(=O)N1CCCCCC1)Cc1ccc(Cl)cc1 | 3 | 1 | -8 | 5 | 589* | 0 | 0
COC(C(=O)Nc1ccnn1C1CCN(Cc2cnn(C)c2)CC1)c1ccccc1 (stereo not given) | -8 | -11 | x | -10 | 497* | 0 | 0
N#Cc1ccc(C23CC4(C2)[C@H](CN(Cc2ccc(C(F)(F)F)cc2)[C@@H]4c2ccccc2)C3c2ccc(C(F)(F)F)cc2)cc1 (stereo not given in full) | 3 | 21 | x | 10 | 427* | 0 | 0
CCCCOc1ccc(C(=O)Nc2ccc(N3CCN(C)CC3)cc2)cc1 | 29 | x | 24 | 9 | + | 0 | 0
CN(CC(=O)Nc1ccc(Cl)c(C(F)(F)F)c1)C(=O)/C=C/c1cccs1 | x | 22 | x | -4 | 8 | 0 | x
Cc1ccc(-c2nn(-c3ccccc3)cc2/C=C(\C#N)C(=O)NCc2ccccc2)cc1 | -13 | 8 | 7 | -2 | 4 | 0 | x
CN(C)CCNC(=O)CNC(=S)N(Cc1ccccc1)Cc1cccnc1 | -1 | -6 | 2 | -6 | 18 | 0 | x
COC(=O)c1ccncc1C(=O)Nc1ccc(Oc2ncc(C(F)(F)F)cc2Cl)cc1 | -9 | -16 | x | 2 | 369* | 0 | -1
CCOc1ccc(CNC(=O)CCC(=O)n2ncc3ccc(Cl)cc32)cc1 | -9 | -5 | x | -2 | -21 | 0 | x
O=C(O)c1ccccc1C(=O)Nc1ccc(Nc2ccc([N+](=O)[O-])cc2[N+](=O)[O-])cc1 | 15 | -11 | x | 1 | -10 | 0 | x
CCOc1ccc(N(CC)C(=O)CCS(=O)(=O)c2cccc3nonc23)cc1 | -1 | -1 | x | -2 | 6 | 0 | x
CC12CCC(C/C1=N/NC(=O)Nc1ccccc1)C2(C)C (stereo not given) | 25 | 58 | -3 | 3 | 132 | 0 | x
N/C(=N\OC(=O)c1ccc2c(c1)OCO2)c1cccc(Br)c1 | -5 | -9 | 35 | -9 | 5 | 0 | x
CCC(C(=O)NC(C)c1ccccc1)C(=O)NC(C)c1ccccc1 (stereo not given) | 17 | -20 | x | -1 | 1 | -1 | x
Cc1cc([N+](=O)[O-])ccc1NC(=O)CSc1nccc(=O)[nH]1 | -8 | 5 | -5 | 2 | 378* | 0 | 0
O=C(NCc1ccccn1)C1Nc2ccc(C(F)(F)F)cc2C2C=CCC12 (stereo not given) | -5 | -8 | x | 0 | 562* | 0 | 1
Cc1cccc(N2C(=O)CSC2c2cccnc2)c1 (stereo not given) | -4 | -6 | -9 | -7 | 686* | -1 | 0
CCCN1CCC(N2CCCC(C(=O)O)C2)CC1 (stereo not given) | 15 | -4 | 5 | -1 | -5 | 0 | x
CC(=O)c1c2c3c(c(Br)ccc3n(C)c1=O)C(=O)c1ccccc1-2 | -23 | -5 | x | 3 | -12 | 0 | x
COc1ccc(C(=O)N/N=C/c2ccccc2C(=O)O)cc1OC | -8 | -7 | x | -1 | 0 | 0 | x
CC1(C)C(C=C(Cl)Cl)C1C(=O)OCc1cccc(Oc2ccccc2)c1 (stereo not given) | x | 13 | x | 1 | 463* | 0 | 1
Cc1ccc(C(=O)O)cc1[N+](=O)[O-] | x | -9 | x | -3 | 365* | 0 | -1
